Measured values: ChEMBL document CHEMBL4431362, “Identification of small molecule inhibitors of botulinum neurotoxin serotype E via footprint similarity” (Bioorg Med Chem, 2016)
The source made the active and inactive calls. The calls are words filed in the database; no cut-off is given here. Square brackets hold non-standard residues; d marks the D form. Peptide text beside a SMILES is read from it. * marks the point of attachment. ξ: configuration not given here. Dnp = O=[N+]([O-])c1ccc(*)c([N+](=O)[O-])c1; ξDab = NCCC(N)C(=O)O

Experiments:
[1] = biological target: T1, Botulinum neurotoxin type E (Clostridium botulinum) (UniProt Q00496); test: Inhibition of Clostridium botulinum BoNT/E light chain-mediated SNAP-25 cleavage assessed as reduction in residual activity using SNAP-Etide as substrate at 100 uM after 15 mins by micro plate reader method
T1 sequence (whole entry): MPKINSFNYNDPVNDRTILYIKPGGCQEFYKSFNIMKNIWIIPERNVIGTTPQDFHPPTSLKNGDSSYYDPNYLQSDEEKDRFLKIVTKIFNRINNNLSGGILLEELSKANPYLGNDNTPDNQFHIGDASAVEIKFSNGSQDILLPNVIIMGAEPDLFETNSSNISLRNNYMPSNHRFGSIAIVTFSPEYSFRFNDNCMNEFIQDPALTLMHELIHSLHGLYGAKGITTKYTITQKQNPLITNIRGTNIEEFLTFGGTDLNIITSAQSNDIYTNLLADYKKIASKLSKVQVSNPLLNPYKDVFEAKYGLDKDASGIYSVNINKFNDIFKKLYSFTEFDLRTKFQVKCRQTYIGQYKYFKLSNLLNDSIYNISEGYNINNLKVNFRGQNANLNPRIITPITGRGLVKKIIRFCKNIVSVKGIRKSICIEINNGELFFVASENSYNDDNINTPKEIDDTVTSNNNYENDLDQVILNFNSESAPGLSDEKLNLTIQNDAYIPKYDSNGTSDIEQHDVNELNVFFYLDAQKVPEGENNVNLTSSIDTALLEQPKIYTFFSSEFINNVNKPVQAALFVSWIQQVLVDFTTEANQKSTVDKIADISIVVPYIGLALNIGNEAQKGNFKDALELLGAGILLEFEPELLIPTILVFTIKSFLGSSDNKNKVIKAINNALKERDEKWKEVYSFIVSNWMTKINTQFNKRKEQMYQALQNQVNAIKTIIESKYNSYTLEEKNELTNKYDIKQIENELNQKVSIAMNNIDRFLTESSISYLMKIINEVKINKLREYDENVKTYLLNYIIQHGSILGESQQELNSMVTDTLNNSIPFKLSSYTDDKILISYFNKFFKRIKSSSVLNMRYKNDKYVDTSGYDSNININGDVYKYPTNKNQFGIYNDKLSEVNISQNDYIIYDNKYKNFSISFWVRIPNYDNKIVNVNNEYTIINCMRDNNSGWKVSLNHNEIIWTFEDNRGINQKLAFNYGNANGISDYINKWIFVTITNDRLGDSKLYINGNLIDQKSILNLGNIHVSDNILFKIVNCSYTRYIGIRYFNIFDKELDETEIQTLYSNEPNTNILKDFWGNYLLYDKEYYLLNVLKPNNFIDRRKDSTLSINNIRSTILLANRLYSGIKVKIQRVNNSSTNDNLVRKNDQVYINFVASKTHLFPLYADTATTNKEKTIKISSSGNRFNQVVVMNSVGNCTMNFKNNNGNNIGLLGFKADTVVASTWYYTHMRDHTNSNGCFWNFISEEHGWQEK
How it was run: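 Compound was preincubated 15 min with 2.5 nM BoNT/E light chain in 20 mM Hepes pH 7.4 with 2 mM DTT (final DMSO ≤1%). Reaction was started with 10 µM SNAP-Etide at 37°C and read as fluorescence (ex 320/em 420 nm). Percent inhibition = [1 − (test initial velocity ÷ mean initial velocity of two DMSO controls)] × 100.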

[2] = biological target: T1, Botulinum neurotoxin type E (Clostridium botulinum); test: (§1) Inhibition of Clostridium botulinum BoNT/E light chain using GFP-tagged VAMP2/SNAP-25 (Ala128 to Gly206 residues) as substrate after 15 mins by GFP based micro plate reader method
How it was run: (§2)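 Recombinant BoNT/E light chain (25 nM) in 20 mM Hepes pH 7.4 with 2 mM DTT, preincubated 15 min with compound, then added to streptavidin plates carrying an immobilised biotinylated AviTag–VAMP2/SNAP-25–GFP substrate. GFP release was followed at 37°C (ex 460/em 506 nm). Triplicates over a range of concentrations; IC50 came from a sigmoid fit with Hill slope fixed at 1. The ratio uses the reference inhibitor run under the same conditions.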

[3] = biological target: T2, Botulinum neurotoxin type A (Clostridium botulinum, UniProt P0DPI0); test: Inhibition of protease activity of Clostridium botulinum BoNT/A using N(K)-acetyl)-SNKTRIDEANQRATKML-carboxamide as substrate
T2 sequence (P0DPI0 2-448 limits assumed): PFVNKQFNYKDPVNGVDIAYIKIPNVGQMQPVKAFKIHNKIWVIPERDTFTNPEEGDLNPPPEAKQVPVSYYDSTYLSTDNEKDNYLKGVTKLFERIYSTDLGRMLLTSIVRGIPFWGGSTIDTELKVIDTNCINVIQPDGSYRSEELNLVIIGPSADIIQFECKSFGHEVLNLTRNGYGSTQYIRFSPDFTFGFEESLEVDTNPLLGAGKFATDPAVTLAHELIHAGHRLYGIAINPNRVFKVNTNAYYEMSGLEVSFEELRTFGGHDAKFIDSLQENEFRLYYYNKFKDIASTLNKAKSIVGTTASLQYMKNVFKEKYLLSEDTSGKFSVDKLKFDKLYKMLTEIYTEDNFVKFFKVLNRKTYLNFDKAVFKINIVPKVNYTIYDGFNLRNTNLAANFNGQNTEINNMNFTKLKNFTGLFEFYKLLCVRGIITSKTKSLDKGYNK

[4] = biological target: T2, Botulinum neurotoxin type A; test: Inhibition of Clostridium botulinum BoNT/A light chain
[5] = biological target: T2, Botulinum neurotoxin type A; test: Inhibition of protease activity of Clostridium botulinum BoNT/A using SNAP-25 as substrate by FRET analysis
[6] = biological target: T3, Botulinum neurotoxin type E (Clostridium botulinum, UniProt Q00496); test: as §1; how it was run: as §2
T3 sequence (Q00496 whole entry): T1 sequence (whole entry)

[7] = biological target: T1, Botulinum neurotoxin type E (Clostridium botulinum); test: Inhibition of Clostridium botulinum BoNT/E light chain using GFP-tagged VAMP2/SNAP-25 (Ala128 to Gly206 residues) as substrate at 100 uM after 15 mins by GFP based micro plate reader method
How it was run: (§3)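 Immobilised biotinylated AviTag–VAMP2/SNAP-25(Ala128–Gly206)–GFP substrate on streptavidin plates. BoNT/E light chain (25 nM) in 20 mM Hepes pH 7.4 with 2 mM DTT was preincubated 15 min with compound before addition to the wells. Liberated GFP was read at 37°C (ex 460/em 506 nm). Percent inhibition at a single concentration, run in triplicate.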

[8] = biological target: T1, Botulinum neurotoxin type E (Clostridium botulinum); test: Inhibition of Clostridium botulinum BoNT/E light chain using GFP-tagged VAMP2/SNAP-25 (Ala128 to Gly206 residues) as substrate at 25 uM after 15 mins by GFP based micro plate reader method; how it was run: as §3
[9] = biological target: T1, Botulinum neurotoxin type E (Clostridium botulinum); test: Inhibition of Clostridium botulinum BoNT/E light chain using GFP-tagged VAMP2/SNAP-25 (Ala128 to Gly206 residues) as substrate at 12.5 uM after 15 mins by GFP based micro plate reader method; how it was run: as §3
[10] = biological target: T1, Botulinum neurotoxin type E (Clostridium botulinum); test: Potency index, ratio of IC50 for NSC-77053 to IC50 for test compound for inhibition of Clostridium botulinum BoNT/E light chain using GFP-tagged VAMP2/SNAP-25 (Ala128 to Gly206 residues) as substrate after 15 mins by GFP based micro plate reader method; how it was run: as §2

Molecule | inhibition [1] [%] | inhibition [2] | also measured
Cc1cc(C)cc(N(CC(=O)Nc2ccc(C(F)(F)F)cc2)S(=O)(=O)c2c(C)nc(O)nc2O)c1 | 42 | inactive | 
H-CRATKML-OH |  |  | Ki [3]: 2 µM
CCOc1ccc(OCC)c(NC(=O)CSc2cc(N3CCC(C(=O)NC4CC4)CC3)ncn2)c1 | 25 | inactive | 
N=C(N)NCCC[C@H](NC(=O)[C@@H](N)CCCNC(=N)N)C(=O)NCC(=O)N[C@@H](Cc1ccccc1)C(=O)O (H-RRGF-OH) |  |  | IC50 [4]: 0.9 µM
O=C(/C=C/c1ccc(Cl)cc1)NO |  |  | IC50 [5]: 15 µM
COc1ccc(CNC(=O)C(=O)N[C@@H](C)[C@H](c2cccs2)N2CCN(Cc3ccccc3)CC2)cc1 | 47 | inactive | 
CC[C@H](C)[C@H](NS(=O)(=O)c1ccc2oc(=O)n(C)c2c1)C(=O)Nc1cccc(C)c1C |  |  | IC50 [6]: 16 µM
CCOc1ccc(NC(=O)CSc2nccn2-c2cccc(C(=O)Nc3ccccc3)c2)cc1 | 40 | inactive | 
Cc1cccc(NC(=O)[C@@H](CC(C)C)NS(=O)(=O)c2ccc3oc(=O)n(C)c3c2)c1C | 71 |  | inhibition [7]: 84%; inhibition [8]: 58%; inhibition [9]: 46.5%; IC50 [6]: 14.2 µM; Ratio IC50 [10]: 3
Cc1ccc(NC(=O)N2CC(=O)N(CC(=O)NC[C@H]3CCCO3)c3ccccc32)cc1 | 33 | inactive | 
CSCC[C@H](NC(=O)C(CCN)NC(=O)[C@@H](NC(=O)[C@H](Cc1c[nH]c2ccccc12)NC(=O)[C@H](CCCNC(=N)N)NC(=O)C(N)CCNc1ccc([N+](=O)[O-])cc1[N+](=O)[O-])[C@@H](C)O)C(=O)N[C@@H](CC(C)C)C(=O)O (stereo partly specified) (H-[ξDab](Dnp)RWT[ξDab]ML-OH) |  |  | Ki [3]: 0.041 µM
Cc1cccc(NC(=O)[C@H](CC(C)C)NS(=O)(=O)c2ccc3oc(=O)n(C)c3c2)c1C |  |  | inhibition [7]: 77.5%; inhibition [8]: 62.5%; inhibition [9]: 52%
CC(=O)c1cccc(NC(=O)CSc2nnc(SCC(=O)Nc3cccc(C(C)=O)c3)s2)c1 | 31 | inactive | 
CC(=O)N/C(=C\c1c[nH]c2ccccc12)C(=O)N[C@@H](Cc1c[nH]c2ccccc12)C(=O)O (stereo in doubt) | 52 | inactive | 
O=C(O)c1ccccc1C(=O)c1ccc2c(c1)Cc1ccccc1-2 |  |  | IC50 [6]: 48.5 µM
COc1ccc(N(CC(=O)Nc2ccc(F)c(Cl)c2)S(=O)(=O)c2c(C)[nH]c(=O)[nH]c2=O)cc1 | 41 | inactive | 
